In ChEMBL document CHEMBL3286371, “wALADin benzimidazoles differentially modulate the function of porphobilinogen synthase orthologs” (J Med Chem, 2014):
Activity calls are given as the source filed them. No cut-off for these calls is given here.

Assays:
[1] = molecular target: T1, Delta-aminolevulinic acid dehydratase, chloroplastic (Pisum sativum) (UniProt P30124); test: Inhibition of Pisum sativum PBGS using 10 mM 5-ALA as substrate assessed as decrease in enzyme activity at 6.25 to 100 uM in presence of MgCl2; conditions: Lathyrus oleraceus
T1 sequence (whole entry): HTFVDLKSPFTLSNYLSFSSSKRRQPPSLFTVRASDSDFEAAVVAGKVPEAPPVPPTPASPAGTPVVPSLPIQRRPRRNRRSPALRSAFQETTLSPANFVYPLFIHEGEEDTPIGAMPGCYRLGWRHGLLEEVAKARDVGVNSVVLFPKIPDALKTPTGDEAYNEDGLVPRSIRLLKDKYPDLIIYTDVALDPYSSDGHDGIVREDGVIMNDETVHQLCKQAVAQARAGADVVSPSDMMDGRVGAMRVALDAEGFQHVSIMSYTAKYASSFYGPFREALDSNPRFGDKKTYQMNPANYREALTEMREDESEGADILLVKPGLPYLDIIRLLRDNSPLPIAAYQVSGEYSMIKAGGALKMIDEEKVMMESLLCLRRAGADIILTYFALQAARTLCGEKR

[2] = molecular target: Delta-aminolevulinic acid dehydratase (Pseudomonas aeruginosa (strain ATCC 15692 / PAO1 / 1C / PRS 101 / LMG12228)) (UniProt Q59643); test: Stimulation of Pseudomonas aeruginosa PAO1 recombinant PBGS using 5 mM 5-ALA as substrate assessed as change in enzyme affinity for Mg2+ at 10 to 10000 uM at pH 8 by buffer scan assay in presence of MgCl2
Sequence of Delta-aminolevulinic acid dehydratase (Pseudomonas aeruginosa (strain ATCC 15692 / PAO1 / 1C / PRS 101 / LMG12228)) (Q59643 whole entry): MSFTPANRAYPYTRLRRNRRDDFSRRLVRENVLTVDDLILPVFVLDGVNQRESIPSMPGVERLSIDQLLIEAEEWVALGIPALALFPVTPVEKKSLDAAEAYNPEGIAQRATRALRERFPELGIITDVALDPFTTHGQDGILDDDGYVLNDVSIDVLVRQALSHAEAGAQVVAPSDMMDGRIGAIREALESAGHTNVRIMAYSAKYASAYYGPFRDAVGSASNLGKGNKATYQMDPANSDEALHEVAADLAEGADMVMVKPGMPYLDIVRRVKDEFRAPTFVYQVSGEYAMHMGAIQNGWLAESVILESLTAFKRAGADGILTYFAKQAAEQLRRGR
Outline: (§1)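 Mg2+ or substrate response curves recorded with and without wALADin1; VMAX, KM and Mg2+ affinity derived from the fits.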

[3] = molecular target: Delta-aminolevulinic acid dehydratase (Yersinia enterocolitica W22703) (UniProt F4MUJ9); test: Stimulation of Yersinia enterocolitica recombinant PBGS expressed in Escherichia coli at 125 to 2000 uM by nondenaturing PAGE analysis in presence of Mg2+ and K+
Sequence of Delta-aminolevulinic acid dehydratase (Yersinia enterocolitica W22703) (F4MUJ9 as listed by the source): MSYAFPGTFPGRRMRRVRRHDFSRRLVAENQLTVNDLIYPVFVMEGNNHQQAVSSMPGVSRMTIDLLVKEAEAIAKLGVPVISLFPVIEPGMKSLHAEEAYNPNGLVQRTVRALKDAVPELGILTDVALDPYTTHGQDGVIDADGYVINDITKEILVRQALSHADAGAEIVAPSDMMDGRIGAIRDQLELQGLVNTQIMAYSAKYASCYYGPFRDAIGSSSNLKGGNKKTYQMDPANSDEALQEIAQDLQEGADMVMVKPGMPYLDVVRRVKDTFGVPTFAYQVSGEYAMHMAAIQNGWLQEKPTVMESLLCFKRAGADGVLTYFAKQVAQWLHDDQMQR
Outline: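 YePBGS (2 μg) preincubated 20 min at 37 °C in BTP pH 8.0 buffer with K+, Mg2+ and wALADin1. Run on 7.5% nondenaturing PAGE; Coomassie stain and in-gel activity (100 mM KCl, 10 mM MgCl2, 500 μM 5-ALA) read with Ehrlich's reagent.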

[4] = molecular target: T2, Delta-aminolevulinic acid dehydratase (Escherichia coli (strain K12), UniProt P0ACB2); test: Stimulation of Escherichia coli recombinant PBGS using 5-ALA as substrate
T2 sequence (P0ACB2 whole entry): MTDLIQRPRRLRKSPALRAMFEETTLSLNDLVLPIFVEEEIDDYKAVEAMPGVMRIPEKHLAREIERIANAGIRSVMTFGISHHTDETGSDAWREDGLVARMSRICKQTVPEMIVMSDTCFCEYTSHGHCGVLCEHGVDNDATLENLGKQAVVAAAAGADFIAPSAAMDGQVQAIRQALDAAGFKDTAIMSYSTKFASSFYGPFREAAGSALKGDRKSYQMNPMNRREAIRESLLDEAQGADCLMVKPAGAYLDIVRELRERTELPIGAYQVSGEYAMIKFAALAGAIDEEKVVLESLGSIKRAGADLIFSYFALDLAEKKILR
Outline: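 E. coli PBGS at 200 nM subunit in 100 mM BTP-HCl pH 8.1 with 1 mM MgCl2, 10 μM ZnCl2, 5 mM DTT and 0.2 mM 5-ALA, 10 min at 36 °C. Porphobilinogen detected with Ehrlich's reagent. Activity normalized to control with 6.7% DMSO set at 100%. EC50 by log(agonist) vs response variable-slope fit.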

[5] = molecular target: Delta-aminolevulinic acid dehydratase (Yersinia enterocolitica W22703) (UniProt F4MUJ9); test: Inhibition of Yersinia enterocolitica recombinant PBGS expressed in Escherichia coli using 5-ALA as substrate at 50 to 200 uM at pH 7 to 8.5 by buffer scan assay
[6] = molecular target: T3, Delta-aminolevulinic acid dehydratase (Escherichia coli (strain K12)) (UniProt P0ACB2); test: Inhibition of Escherichia coli recombinant PBGS using 5-ALA as substrate at 50 to 200 uM at pH 7 to 8.5 by buffer scan assay in presence of KCl
T3 sequence (whole entry): T2 sequence (P0ACB2 whole entry)

[7] = molecular target: Delta-aminolevulinic acid dehydratase (Pseudomonas aeruginosa (strain ATCC 15692 / PAO1 / 1C / PRS 101 / LMG12228)) (UniProt Q59643); test: Activation of Pseudomonas aeruginosa PAO1 recombinant PBGS using 0.2 mM 5-ALA as substrate at 10 to 10000 uM at pH 7.5 by buffer scan assay in presence of 10 mM MgCl2
[8] = molecular target: Delta-aminolevulinic acid dehydratase (Pseudomonas aeruginosa (strain ATCC 15692 / PAO1 / 1C / PRS 101 / LMG12228)) (UniProt Q59643); test: Inhibition of Pseudomonas aeruginosa PAO1 recombinant PBGS assessed as inhibition of octamer-inducing effect of K+ by nondenaturing PAGE analysis
Outline: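 PaPBGS (3 μg) preincubated 20 min at 37 °C in assay buffer with 1 mM Mg2+, 100 mM K+ and wALADin1, no 5-ALA. Run on 7.5% nondenaturing PAGE at 4 °C for 15–20 h. Coomassie for oligomer state; in-gel activity with 500 μM 5-ALA stained with Ehrlich's reagent.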

[9] = molecular target: Delta-aminolevulinic acid dehydratase (Pseudomonas aeruginosa (strain ATCC 15692 / PAO1 / 1C / PRS 101 / LMG12228)) (UniProt Q59643); test: Stimulation of Pseudomonas aeruginosa PAO1 recombinant PBGS using 5 mM 5-ALA as substrate at 50 to 200 uM at pH 8 by buffer scan assay in presence of KCl
[10] = molecular target: Delta-aminolevulinic acid dehydratase (Yersinia enterocolitica W22703) (UniProt F4MUJ9); test: Stimulation of Yersinia enterocolitica recombinant PBGS expressed in Escherichia coli using 5-ALA as substrate at 10 to 1000 uM at pH 8 in presence of MgCl2 and KCl
[11] = molecular target: Delta-aminolevulinic acid dehydratase (Pseudomonas aeruginosa (strain ATCC 15692 / PAO1 / 1C / PRS 101 / LMG12228)) (UniProt Q59643); test: Stimulation of Pseudomonas aeruginosa PAO1 recombinant PBGS using 5-ALA as substrate at 10 to 1000 uM at pH 8 in presence of MgCl2 and KCl
[12] = molecular target: Delta-aminolevulinic acid dehydratase (Pseudomonas aeruginosa (strain ATCC 15692 / PAO1 / 1C / PRS 101 / LMG12228)) (UniProt Q59643); test: Stimulation of Pseudomonas aeruginosa PAO1 recombinant PBGS using 5 mM 5-ALA as substrate assessed as increase in Vmax at 50 to 200 uM at pH 8 by Michaelis-Menten plot analysis in presence of MgCl2; outline: as §1
[13] = molecular target: Delta-aminolevulinic acid dehydratase (Pseudomonas aeruginosa (strain ATCC 15692 / PAO1 / 1C / PRS 101 / LMG12228)) (UniProt Q59643); test: Inhibition of Pseudomonas aeruginosa PAO1 recombinant PBGS using 0.2 mM 5-ALA as substrate assessed as […] at 50 to 200 uM at pH 7.5 by buffer scan assay in presence of 1 mM MgCl2 and 1 to 1000 mM KCl
[14] = molecular target: T1, Delta-aminolevulinic acid dehydratase, chloroplastic (Pisum sativum); test: Partial competitive inhibition of Pisum sativum PBGS using 5-ALA as substrate at 6.25 to 100 uM in presence of MgCl2; conditions: Lathyrus oleraceus
[15] = Stimulation of Toxoplasma gondii recombinant PBGS using 5-ALA as substrate
Outline: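 T. gondii PBGS, expressed from pET-21b in BL21 E. coli and purified, at 250 nM subunit in 100 mM Tris-HCl pH 8.0 with 1 mM MgCl2, 5 mM DTT and 0.2 mM 5-ALA, 20 min at 36 °C. Porphobilinogen detected with Ehrlich's reagent. Activity normalized to 6.7% DMSO control. EC50 by variable-slope agonist fit.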

O=C(O)c1ccc2c(c1)nc(CCNC(=O)c1cccs1)n2Cc1cccc(C(F)(F)F)c1
inhibition [1]: Active
Activity [2]: Active
Activity [3]: inactive
EC50 [4]: 60 µM
inhibition [5]: Active
inhibition [6]: Active
Activity [7]: Active
inhibition [8]: Dose-dependent effect
Activity [9]: Active
Activity [10]: Active
Activity [11]: Active
Activity [12]: Active
inhibition [13]: inactive
inhibition [14]: Active
EC50 [15]: 95 µM
